Results on one compound are retold here after PMC2233905 (The Journal of General Physiology, 2004).

Series [1] can be described thus: Ionization: pKa and calculated protonated fractions. Type of series: physicochemical. In outline:
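Fractions of unprotonated, monoprotonated and diprotonated test compound were calculated from its two pKa values at pH 6.4, 7.4 and 8.4. The diprotonated percentage was 100 × [H+]2 divided by the summed-species denominator. Protonated fractions in the pH 7.4 recording solution were predicted the same way.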

The target of the next series is T1, Kv2.1 (Homo sapiens, UniProt Q14721).
T1 sequence (Q14721 1-858): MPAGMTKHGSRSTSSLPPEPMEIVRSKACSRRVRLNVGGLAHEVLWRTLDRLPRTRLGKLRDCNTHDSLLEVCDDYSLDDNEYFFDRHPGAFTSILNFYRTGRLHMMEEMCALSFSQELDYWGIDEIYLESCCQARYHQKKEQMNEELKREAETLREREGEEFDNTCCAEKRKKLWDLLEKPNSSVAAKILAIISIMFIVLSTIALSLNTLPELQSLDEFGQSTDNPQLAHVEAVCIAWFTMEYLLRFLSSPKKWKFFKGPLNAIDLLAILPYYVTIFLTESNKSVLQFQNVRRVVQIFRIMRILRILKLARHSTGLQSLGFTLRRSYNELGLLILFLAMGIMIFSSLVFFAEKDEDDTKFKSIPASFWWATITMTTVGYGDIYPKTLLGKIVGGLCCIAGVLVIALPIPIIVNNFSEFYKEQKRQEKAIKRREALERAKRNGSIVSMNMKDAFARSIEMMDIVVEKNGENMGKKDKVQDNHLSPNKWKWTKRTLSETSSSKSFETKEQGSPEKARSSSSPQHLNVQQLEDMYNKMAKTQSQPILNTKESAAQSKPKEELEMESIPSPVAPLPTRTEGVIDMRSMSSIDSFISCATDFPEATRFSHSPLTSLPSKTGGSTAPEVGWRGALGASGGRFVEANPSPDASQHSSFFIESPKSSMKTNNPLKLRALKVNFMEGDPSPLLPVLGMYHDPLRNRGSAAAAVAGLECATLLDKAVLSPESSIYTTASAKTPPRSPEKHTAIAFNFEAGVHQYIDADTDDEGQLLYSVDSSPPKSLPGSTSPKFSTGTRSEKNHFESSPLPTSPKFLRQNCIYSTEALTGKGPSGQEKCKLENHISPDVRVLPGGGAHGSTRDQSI
The series can be described thus: Kv2.1 channels. Type of series: cell-based. The following applies: concentrations up to 10 μM, unpublished data.

For the next series, the target named is T2, Kv4.2 (Homo sapiens, UniProt Q9NZV8).
T2 sequence (Q9NZV8 1-630): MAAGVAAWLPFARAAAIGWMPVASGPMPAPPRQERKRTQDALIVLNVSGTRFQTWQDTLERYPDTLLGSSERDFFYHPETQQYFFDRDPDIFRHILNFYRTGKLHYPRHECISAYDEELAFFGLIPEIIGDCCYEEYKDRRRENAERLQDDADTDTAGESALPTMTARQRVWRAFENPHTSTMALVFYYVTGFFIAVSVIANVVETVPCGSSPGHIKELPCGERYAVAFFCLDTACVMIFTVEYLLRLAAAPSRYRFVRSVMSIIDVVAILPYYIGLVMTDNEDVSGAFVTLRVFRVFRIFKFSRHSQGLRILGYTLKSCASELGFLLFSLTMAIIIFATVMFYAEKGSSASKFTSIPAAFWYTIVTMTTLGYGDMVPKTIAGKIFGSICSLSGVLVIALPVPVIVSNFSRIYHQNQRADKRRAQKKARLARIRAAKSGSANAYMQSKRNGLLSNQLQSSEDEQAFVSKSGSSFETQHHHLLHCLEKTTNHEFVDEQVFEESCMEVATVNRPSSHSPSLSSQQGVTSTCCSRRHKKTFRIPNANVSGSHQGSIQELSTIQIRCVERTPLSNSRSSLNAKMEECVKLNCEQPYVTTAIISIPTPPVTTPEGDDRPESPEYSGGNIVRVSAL
The series can be described thus: Kv4.2 channels. Format: cell-based. The conditions noted are these: concentrations up to 10 μM, unpublished data.

A further series deals with cloned HERG. The conditions noted are these: HEK-293 cells; ref Zhou et al., 1999; cited from earlier work.
For series [2] the following is noted: ref Fischer et al., 1997, 1998; cited from earlier work.
In series [3] the test system is outward currents of ventricular cardiomyocytes. The conditions noted are these: concentrations <10 μM; ref Berul and Morad, 1995; cited from earlier work.
The test system of another series is breast cancer cells. The conditions noted are these: ref Ouadid-Ahidouch et al., 2001; cited from earlier work.

The IC50 is the concentration that inhibits the measured activity by half. Turning to `COc1ccc(CCN2CCC(Nc3nc4ccccc4n3Cc3ccc(F)cc3)CC2)cc1` [astemizole], in series [1] (pH 6.4, calculated), the “Diprotonated form, percentile contribution” value is given as 13.6%; the “Monoprotonated form, percentile contribution” value was 85.7%; the “Unprotonated form, percentile contribution” value is on record as 0.7%. In addition, in series [1] (pH 7.4, calculated), the “Diprotonated form, percentile contribution” value is recorded as 1.4%; the “Monoprotonated form, percentile contribution” value was 91.3%; the “Unprotonated form, percentile contribution” value is listed as 7.3%. In addition, in series [1] (pH 7.4 recording solution), the predicted protonated fraction is on record as 93%. Also, in series [1] (pH 8.4, calculated), the “Diprotonated form, percentile contribution” value is on record as 0.1%; the “Monoprotonated form, percentile contribution” value is given as 55.7%; the “Unprotonated form, percentile contribution” value is given as 44.2%. For the same compound, at Kv2.1, the effect on current entry is recorded as “no significant effects”. Also, the effect on current result on Kv4.2 is listed as “no significant effects”. The half-inhibitory concentration (IC50) in the series with cloned HERG is 0.9 nM. Moreover, in series [2], the “pK a1” value is 5.6 and the “pK a2” value was 8.5. Further, the effect on currents entry in series [3] is “no effects”. For the same compound, the “effect on proliferation rate” value with breast cancer cells was “significant reduction”.
